Measured values taken from ChEMBL document CHEMBL1130204, “3 alpha-Hydroxy-3 beta-(phenylethynyl)-5 beta-pregnan-20-ones: synthesis and pharmacological activity of neuroactive steroids with high affinity for GABAA receptors” (J Med Chem, 1997).

Key:
Rattus norvegicus [1] = species: Rattus norvegicus; test: The maximum inhibitory potency was calculated by fitting [35S]TBPS inhibition data to a sigmoid function (rat brain cortical P2 membranes) (high affinity); assay type: functional
Method in brief: (§1)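 Rat cortical P2 membranes, washed in 200 mM NaCl/50 mM Na-K phosphate pH 7.4, incubated 90 min at room temperature with 2 nM [35S]TBPS, 5 µM GABA and test drug in DMSO (final 0.5%). Nonspecific binding taken with 2 µM unlabeled TBPS. Filtration, then scintillation counting. Partial vs full and one- vs two-component models chosen by F-test. IC50 and Imax come from individual experiments, given as mean ± SEM of 3–4.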

[2] = molecular target: T1, GABA-A receptor; alpha-1/beta-2/gamma-2 (Homo sapiens, UniProt P14867+P18507+P47870); test: Steroid potentiation of 5% GABA responses in Xenopus oocytes expressing human alpha-1-beta-2-gamma-2L subunits of GABA-A receptor; assay type: functional, cell-based, Oocyte
T1 sequence (P14867 whole entry): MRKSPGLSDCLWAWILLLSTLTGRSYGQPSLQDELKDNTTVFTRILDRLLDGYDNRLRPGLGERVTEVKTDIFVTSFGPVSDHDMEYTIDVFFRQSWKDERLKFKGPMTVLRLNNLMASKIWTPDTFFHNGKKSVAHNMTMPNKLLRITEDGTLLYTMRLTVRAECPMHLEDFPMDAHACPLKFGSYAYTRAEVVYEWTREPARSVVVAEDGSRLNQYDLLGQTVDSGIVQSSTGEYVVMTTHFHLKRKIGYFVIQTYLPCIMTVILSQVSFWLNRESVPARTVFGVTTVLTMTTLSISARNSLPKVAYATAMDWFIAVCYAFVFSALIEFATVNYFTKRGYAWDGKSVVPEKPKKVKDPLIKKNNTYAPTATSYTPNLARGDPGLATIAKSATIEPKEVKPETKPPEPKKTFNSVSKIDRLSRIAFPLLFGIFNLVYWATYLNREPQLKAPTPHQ
T1 sequence (P47870 whole entry): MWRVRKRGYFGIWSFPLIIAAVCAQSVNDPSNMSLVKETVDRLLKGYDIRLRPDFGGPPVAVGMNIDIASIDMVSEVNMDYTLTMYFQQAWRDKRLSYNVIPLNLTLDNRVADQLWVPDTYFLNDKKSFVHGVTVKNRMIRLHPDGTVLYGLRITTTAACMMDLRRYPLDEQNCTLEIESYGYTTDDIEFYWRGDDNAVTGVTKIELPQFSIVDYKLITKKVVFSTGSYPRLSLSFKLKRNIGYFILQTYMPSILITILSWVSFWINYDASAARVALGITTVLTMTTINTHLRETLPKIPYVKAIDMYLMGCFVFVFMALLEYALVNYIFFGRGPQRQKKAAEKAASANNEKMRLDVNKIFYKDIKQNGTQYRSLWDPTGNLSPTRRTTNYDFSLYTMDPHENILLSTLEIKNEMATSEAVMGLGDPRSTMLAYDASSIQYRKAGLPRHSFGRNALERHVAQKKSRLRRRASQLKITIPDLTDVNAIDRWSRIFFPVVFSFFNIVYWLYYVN
T1 sequence (P18507 whole entry): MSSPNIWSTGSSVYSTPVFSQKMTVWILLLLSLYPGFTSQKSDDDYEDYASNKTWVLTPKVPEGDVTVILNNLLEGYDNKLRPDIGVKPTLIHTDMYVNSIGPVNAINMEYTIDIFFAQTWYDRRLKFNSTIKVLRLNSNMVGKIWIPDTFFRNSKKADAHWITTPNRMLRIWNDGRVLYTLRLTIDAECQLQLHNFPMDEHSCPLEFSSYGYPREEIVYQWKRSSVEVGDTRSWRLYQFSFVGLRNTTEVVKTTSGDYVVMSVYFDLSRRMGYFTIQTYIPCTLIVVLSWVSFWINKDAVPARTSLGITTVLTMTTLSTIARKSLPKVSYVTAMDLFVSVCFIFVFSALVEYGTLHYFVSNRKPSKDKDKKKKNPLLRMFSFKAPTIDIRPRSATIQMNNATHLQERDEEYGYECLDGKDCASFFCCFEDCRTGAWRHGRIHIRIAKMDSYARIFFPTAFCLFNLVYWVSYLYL
Method in brief: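 Xenopus oocytes injected with α1, β2, γ2L cRNAs (~1 ng each). Two-electrode voltage clamp at -70 mV in frog Ringer's, pH 7.4. GABA set to give about 5% of the maximal (1 mM GABA) current. Steroid stocks in DMSO diluted into Ringer's, DMSO 0.3%. Modulation is potentiation plus any direct steroid current, fitted to a four-parameter logistic. Mean ± SEM.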

[3] = molecular target: GABA-A receptor; anion channel; test: (§2) In vitro inhibition of [35S]TBPS binding to Gamma-aminobutyric acid A receptor in rat brain cortical membranes in the presence of 5 uM GABA (low affinity); assay type: cell membranes, Membrane
Method in brief: (§3)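 Rat cortical P2 membranes washed in 200 mM NaCl/50 mM Na-K phosphate pH 7.4, incubated 90 min at room temperature with 2 nM [35S]TBPS, 5 µM GABA and test drug in DMSO (final 0.5%). Nonspecific binding defined with 2 µM unlabeled TBPS. Filtration, scintillation counting. Fits to one- or two-component, full or partial inhibition models chosen by F-test; IC50 and Imax as mean ± SEM of individual experiments.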

Rattus norvegicus [4] = species: Rattus norvegicus; test: (§4) The maximum inhibitory potency was calculated by fitting [35S]TBPS inhibition data to a sigmoid function (rat brain cortical P2 membranes) (low affinity); assay type: functional; method in brief: as §3
Mus musculus [5] = test: Percent of animals (n=8) not exhibiting PTZ-induced ( Pentylentetrazol protection) seizures 10 min following a 10 mg/kg ip dose of steroid.; assay type: functional; settings: route intraperitoneal
Method in brief: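 Male NSA mice (15-20 g), n = 8. […] Mice watched 30 min for clonic seizure (forelimb clonus ≥3 s). Read-out is the percent of mice protected.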

[6] = molecular target: GABA-A receptor; anion channel; test: In vitro inhibition of [35S]TBPS binding to Gamma-aminobutyric acid A receptor in rat brain cortical membranes in the presence of 5 uM GABA (high affinity); assay type: cell membranes, Membrane; method in brief: as §3
[7] = molecular target: GABA-A receptor; anion channel; test: In vitro inhibition of [35S]TBPS binding to Gamma-aminobutyric acid A (GABA-A) receptor of rat brain cortical membranes in the presence of 5 uM GABA(high affinity); assay type: cell membranes, Membrane; method in brief: as §1
[8] = molecular target: GABA-A receptor; alpha-1/beta-2/gamma-2 (Homo sapiens) (UniProt P14867+P47870+P18507); test: Efficacy as fractional response (FR) relative to GABA maximum current elicited in the Xenopus oocytes; assay type: functional, cell-based; settings: Oocyte
Method in brief: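 Xenopus oocytes expressing α1β2γ2L GABAA receptors (~1 ng each cRNA), two-electrode voltage clamp at -70 mV in frog Ringer's pH 7.4. GABA set to give ~5% of maximal current (1 mM GABA). Steroid co-applied with 0.3% DMSO. Response taken as potentiation plus any direct current, expressed as a fraction of GABA maximum, fit to a four-parameter logistic.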

[9] = molecular target: T2, Gamma-aminobutyric acid receptor subunit gamma-1 (Rattus norvegicus, UniProt P23574); test: In vitro inhibition of [35S]-TBPS binding to Gamma-aminobutyric acid A receptor in rat brain cortical membranes in the presence of 5 uM GABA (low affinity); assay type: functional, cell membranes, Membrane; method in brief: as §1
T2 sequence (P23574 whole entry): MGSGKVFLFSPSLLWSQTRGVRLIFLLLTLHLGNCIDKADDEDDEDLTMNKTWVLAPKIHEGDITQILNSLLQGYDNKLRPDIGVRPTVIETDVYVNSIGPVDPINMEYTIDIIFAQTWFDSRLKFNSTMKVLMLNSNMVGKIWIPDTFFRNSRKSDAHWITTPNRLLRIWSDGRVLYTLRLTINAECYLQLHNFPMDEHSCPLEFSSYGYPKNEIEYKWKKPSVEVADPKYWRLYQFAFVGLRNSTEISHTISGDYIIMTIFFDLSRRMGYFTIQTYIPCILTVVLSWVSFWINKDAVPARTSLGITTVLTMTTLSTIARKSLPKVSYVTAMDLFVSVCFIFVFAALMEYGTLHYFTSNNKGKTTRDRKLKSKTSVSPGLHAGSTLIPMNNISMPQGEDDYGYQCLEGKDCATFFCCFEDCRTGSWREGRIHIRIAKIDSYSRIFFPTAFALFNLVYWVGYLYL

[10] = Slope value was determined
Rattus norvegicus [11] = species: Rattus norvegicus; test: as §4; assay type: functional; method in brief: as §1; remark: listed apart in the source
[12] = molecular target: GABA-A receptor; anion channel; test: as §2; assay type: cell membranes, Membrane; method in brief: as §1; remark: listed apart in the source
[13] = The slope value for efficacy and response
Method in brief: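 Oocytes expressing α1β2γ2L GABAA receptors under two-electrode voltage clamp in frog Ringer's pH 7.4. GABA or steroid concentration-response data fitted to a four-parameter logistic equation to derive slope. Mean ± SEM.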

[14] = molecular target: T2, Gamma-aminobutyric acid receptor subunit gamma-1; test: In vitro for inhibition of [35S]TBPS binding in rat brain cortical membranes in the presence of 5 uM GABA in two-component inhibition curve; assay type: functional, cell membranes, Membrane; method in brief: as §1
Rattus norvegicus [15] = species: Rattus norvegicus; test: (§5) The maximum inhibitory potency was calculated by fitting [35S]TBPS inhibition data to a sigmoid function (rat brain cortical P2 membranes); assay type: functional; method in brief: as §1
Rattus norvegicus [16] = species: Rattus norvegicus; test: as §5; assay type: functional; method in brief: as §3; remark: listed apart in the source
Mus musculus [17] = test: Anticonvulsant potency that produces blockade of PTZ-induced seizures when administered intraperitoneally; assay type: functional; settings: ip
Method in brief: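 Male NSA mice given steroid ip in 50% HP-β-CD 30 min before PTZ 85 mg/kg sc. Mice watched 30 min for forelimb clonus ≥3 s. Quantal dose-response; ED50 reported with 95% confidence interval.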

[18] = Toxic dose that produces increase in hanging-wire failure; assay type: toxicity; settings: mouse
Method in brief: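 Male NSA mice, 15–20 g, given steroid ip in 50% HP-β-CD 30 min before testing. Hanging wire of 2 mm diameter, 25 cm above padding. A pass means both hindpaws reach the wire within 5 s. Quantal scoring; TD50 with 95% confidence interval.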

Mus musculus [19] = test: Anticonvulsant potency that produces blockade of MES-induced seizures when administered intraperitoneally; assay type: functional; settings: ip
Method in brief: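 Male NSA mice given steroid ip in 50% HP-β-CD 30 min before corneal electroshock (50 mA, 60 pulses/s, 0.8 ms pulses, 1 s). End-point is tonic hindlimb extension >90° within 30 s. Quantal dose-response; ED50 reported with 95% CI.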

[20] = molecular target: GABA-A receptor; anion channel; test: In vitro inhibition of [35S]TBPS binding to gamma-aminobutyric-acid A receptor in rat brain cortical membranes in the presence of 5 uM GABA.; assay type: cell membranes, Membrane
Method in brief: as §1, with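 “F-test.” for “F-test. IC50 and Imax come from individual experiments, given as mean ± SEM of 3–4.”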

Structure (SMILES) | Imax (Rattus norvegicus [1]) [%] | EC50 [2] [µM] | IC50 [3] [µM] | Imax (Rattus norvegicus [4]) [%] | PTZ protection (Mus musculus [5]) [%] | IC50 [6] [µM] | IC50 [7] [µM] | Efficacy [8] | IC50 [9] [µM] | Slope [10] | Imax (Rattus norvegicus [11]) [%] | IC50 [12] [µM] | Slope [13] | IC50 [14] [µM] | Imax (Rattus norvegicus [15]) [%] | Imax (Rattus norvegicus [16]) [%] | ED50 (Mus musculus [17]) [mg/kg] | TD50 [18] [mg/kg] | ED50 (Mus musculus [19]) [mg/kg] | IC50 [20] [µM]
CC(=O)[C@H]1CC[C@H]2[C@@H]3CC[C@@H]4C[C@@](O)(C#Cc5ccc(N)cc5)CC[C@]4(C)[C@H]3CC[C@]12C | 17 | > 1 | 11.8 | 84 | 13 | 0.096 | – | – | – | – | – | – | – | – | – | – | – | – | – | –
CC(=O)[C@H]1CC[C@H]2[C@@H]3CC[C@@H]4C[C@@](O)(C#Cc5ccccc5O)CC[C@]4(C)[C@H]3CC[C@]12C | 30 | 0.34 | – | – | 0 | – | 0.082 | 0.51 | 5.1 | 1.6 | 57 | – | – | – | – | – | – | – | – | –
CC(=O)c1cccc(C#C[C@@]2(O)CC[C@@]3(C)[C@H](CC[C@@H]4[C@@H]3CC[C@]3(C)[C@@H](C(C)=O)CC[C@@H]43)C2)c1 | 34 | – | 1.5 | – | 0 | 0.045 | – | – | – | – | 65 | – | – | – | – | – | – | – | – | –
CC(=O)[C@H]1CC[C@H]2[C@@H]3CC[C@@H]4C[C@@](O)(C#Cc5ccc(C=O)cc5)CC[C@]4(C)[C@H]3CC[C@]12C | 44 | 0.031 | – | – | 0 | – | 0.067 | 0.88 | – | – | 54 | 1.6 | 1.3 | 1.6 | 54 | – | – | – | – | –
CC(=O)c1ccc(C#C[C@@]2(O)CC[C@H]3[C@H](CC[C@@H]4[C@@H]3CC[C@]3(C)[C@@H](C(C)=O)CC[C@@H]43)C2)cc1 | – | 0.0082 | – | – | 100 | – | – | 0.91 | – | 1.4 | – | – | – | – | – | 97 | 2.8 | 13.2 | 9.2 | –
CC(=O)c1ccc(C#C[C@@]2(O)CC[C@@]3(C)[C@H](CC[C@@H]4[C@@H]3CC[C@]3(C)[C@@H](C(C)=O)CC[C@@H]43)C2)cc1 | – | 0.0066 | – | – | 75 | – | – | 0.94 | – | 1.2 | – | – | – | – | – | 106 | 8.2 | 10 | 7.4 | 0.01
